# Laboratory results as given in ChEMBL document CHEMBL1123658, “1-(2-pyridinyl)piperazine derivatives with antianaphylactic, antibronchospastic, and mast cell stabilizing activities” (J Med Chem, 1987).
# Key:
# Cavia porcellus = assay: Antibronchospatic activity determined by histamine stimulated bronchospasm inhibition in guinea pigs after(i.v.) administration; type: functional, Bronchiole
# Summary of the method: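 Guinea pigs, Konzett–Rössler preparation. Bronchospasm was induced with histamine. Compound was given iv (1 mL/kg) 1 min before the agonist, dissolved in saline or saline with slight excess HCl or CH3SO3H (pH 3.5–4). Three doses were tested in duplicate, chosen to give 20–90% inhibition. ID75 was read graphically from log dose–response curves.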
# Rattus norvegicus [1] = assay: Rat PCA Test(50% inhibition of spot areas)in the female albino rats after (ip) administration in 10% aqueous acacia gum; Value ranges from(42-57); type: functional; conditions: read-out: ID50 (the source's name)
# Summary of the method: (§1)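 Female albino rats (200–250 g) received intradermal ventral injections of rat anti-egg-albumin antiserum; donors were raised with egg albumin im plus H. pertussis ip, and serum was taken at 12 days. 24 h later, compound was given ip in 10% acacia gum (10 mL/kg), 10 rats/group. Challenge 30 min later was iv 0.3% egg albumin plus 1% Evans blue. Blued areas were measured 30 min after challenge.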
# [2] = In vivo toxic effect was determined in mouse after intraperitoneal administration with 10% aqueous acacia gum; value ranges from 0.41-0.93; type: toxicity, organism-based; conditions: ip
# Summary of the method: (§2)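 Female albino mice (20-30 g), 10 animals per dose, dosed intraperitoneally with compound in solution or suspension; compounds tested as salts unless noted. Mortality was recorded over 7 days.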
# [3] = In vivo toxic effect was determined in mouse after oral administration with 10% aqueous acacia gum;Value ranges from(1.30-1.80); type: toxicity, organism-based
# Summary of the method: (§3)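 Female albino mice, 20-30 g. Compound given orally as solution or suspension in 10% aqueous acacia gum, 10 animals per dose. Deaths recorded over 7 days.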
# [4] = In vivo toxic effect was determined in mouse after intraperitoneal administration with 10% aqueous acacia gum; value ranges from 0.54-0.99; type: toxicity, organism-based; conditions: ip; summary of the method: as §2
# [5] = In vivo toxic effect was determined in mouse after oral administration with 10% aqueous acacia gum; value ranges from 0.94-1.65; type: toxicity, organism-based; summary of the method: as §3
# Rattus norvegicus [6] = assay: Rat PCA Test(50% inhibition of spot areas)in the female albino rats after (ip) administration in 10% aqueous acacia gum; type: functional; conditions: read-out: ID50 (the source's name); summary of the method: as §1
# [7] = In vivo toxic effect was determined in mouse after intraperitoneal administration with 10% aqueous acacia gum; value ranges from 1.35-1.82; type: toxicity, organism-based; conditions: ip; summary of the method: as §2
# Rattus norvegicus [8] = assay: Rat PCA Test(50% inhibition of spot areas)in the female albino rats after (ip) administration in 10% aqueous acacia gum; value ranges from 78-93; type: functional; conditions: read-out: ID50 (the source's name)
# Summary of the method: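 Antiserum came from female rats given 1% egg albumin in 0.9% NaCl intramuscularly plus Haemophilus pertussis vaccine (2 × 10^10 organisms) intraperitoneally, and was collected 12 days later. Recipient rats (200-250 g) got it intradermally at a ventral site. After 24 h, groups of 10 received vehicle or compound ip. At 30 min they were challenged iv with 0.3% egg albumin plus 1% Evans blue. Blued skin areas were measured 30 min later.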
# [9] = In vivo toxic effect was determined in mouse after intraperitoneal administration with 10% aqueous acacia gum; value ranges from 0.66-1.99; type: toxicity, organism-based; conditions: ip; summary of the method: as §2
# [10] = In vivo toxic effect was determined in mouse after oral administration with 10% aqueous acacia gum; value ranges from 0.93-1.70; type: toxicity, organism-based; summary of the method: as §3
# Rattus norvegicus [11] = assay: Inhibition of mast cell degranulation was assessed in female albino rats at a dose of 32 umol/kg iv; type: functional
# Rattus norvegicus [12] = assay: Rat PCA Test(50% inhibition of spot areas)in the female albino rats after oral administration in 10% aqueous acacia gum; value ranges from 119-331; type: functional; conditions: read-out: ID50 (the source's name)
# Summary of the method: (§4)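 Female rats (200-250 g) were passively sensitized by ventral intradermal anti-egg-albumin antiserum. This was raised in rats by intramuscular 1% egg albumin plus ip H. pertussis vaccine, with serum taken at 12 days. After 24 h, groups of 10 were dosed orally with compound or vehicle (10 mL/kg). At 60 min, iv challenge used 0.3% egg albumin with 1% Evans blue. Blued areas were measured after 30 min.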
# Rattus norvegicus [13] = assay: Rat PCA Test(50% inhibition of spot areas)in the female albino rats after (ip) administration in 10% aqueous acacia gum; value ranges from 40-122; type: functional; conditions: read-out: ID50 (the source's name); summary of the method: as §1
# [14] = In vivo toxic effect was determined in mouse after intraperitoneal administration with 10% aqueous acacia gum; value ranges from 0.96-1.77; type: toxicity, organism-based; conditions: ip; summary of the method: as §2
# [15] = In vivo toxic effect was determined in mouse after oral administration with 10% aqueous acacia gum; value ranges from 1.72-3.90; type: toxicity, organism-based; summary of the method: as §3
# [16] = In vivo toxic effect was determined in mouse after intraperitoneal administration with 10% aqueous acacia gum; value ranges from 0.56-0.94; type: toxicity, organism-based; conditions: ip; summary of the method: as §2
# [17] = In vivo toxicity in mouse after oral administration with 10% aqueous acacia gum; type: organism-based; summary of the method: as §3
# Rattus norvegicus [18] = assay: Rat PCA Test(50% inhibition of spot areas)in the female albino rats after oral administration in 10% aqueous acacia gum; type: functional; conditions: read-out: ID50 (the source's name); summary of the method: as §4
# [19] = In vivo toxic effect was determined in mouse after intraperitoneal administration with 10% aqueous acacia gum; value ranges from 0.94-1.40; type: toxicity, organism-based; conditions: ip; summary of the method: as §2
# [20] = In vivo toxic effect was determined in mouse after oral administration with 10% aqueous acacia gum value ranges from 1.63-2.93; type: toxicity, organism-based
# Rattus norvegicus [21] = assay: Rat PCA Test(50% inhibition of spot areas)in the female albino rats, using Goose and Blair method by dissolving or suspended the compound in 10% aqueous acacia gum and administered perorally.; Value ranges from (26-199); type: functional; conditions: po, read-out: ID50 (the source's name); summary of the method: as §4
# Rattus norvegicus [22] = assay: Rat PCA Test(50% inhibition of spot areas)in the female albino rats after (ip) administration in 10% aqueous acacia gum; value ranges from 35-79; type: functional; conditions: read-out: ID50 (the source's name); summary of the method: as §1
# [23] = In vivo toxic effect was determined in mouse after intraperitoneal administration with 10% aqueous acacia gum; value ranges from 0.97-2.74; type: toxicity, organism-based; conditions: ip; summary of the method: as §2
# [24] = In vivo toxic effect was determined in mouse after oral administration with 10% aqueous acacia gum; value ranges from 0.97-1.87; type: toxicity, organism-based; summary of the method: as §3
# Rattus norvegicus [25] = assay: Rat PCA Test(50% inhibition of spot areas)in the female albino rats after (ip) administration in 10% aqueous acacia gum; value ranges from 164-246; type: functional; conditions: read-out: ID50 (the source's name); summary of the method: as §1
# Mus musculus = assay: In vivo toxic effect was determined in mouse after intraperitoneal administration with 10% aqueous acacia gum; NA means poorly absorbed; type: toxicity, organism-based; conditions: ip; summary of the method: as §2
compound,measurement,setting,value
CC(=O)c1ccc(NC(=O)CCN2CCN(c3ccccn3)CC2)cc1.Cl.Cl,ID75,Cavia porcellus,0.02 µM/kg
same,ED50,Rattus norvegicus [1],49 µmol/kg
same,LD50,[2],480 µmol/kg
same,LD50,[3],1500 µmol/kg
CC(=O)c1cccc(NC(=O)CCN2CCN(c3ccccn3)CC2)c1.Cl.Cl,ID75,Cavia porcellus,0.2 µM/kg
same,LD50,[4],680 µmol/kg
same,LD50,[5],1110 µmol/kg
COC(=O)CC(C)N1CCN(c2ccccn2)CC1.O=C(O)/C=C\C(=O)O.O=C(O)/C=C\C(=O)O (stereo not drawn),ID75,Cavia porcellus,2.37 µM/kg
same,ED50,Rattus norvegicus [6],> 404 µmol/kg
same,LD50,[7],1350 µmol/kg
Cl.Cl.O=C(CCN1CCN(c2ccccn2)CC1)Nc1c(Cl)cccc1Cl,ID75,Cavia porcellus,0.4 µM/kg
same,ED50,Rattus norvegicus [8],85 µmol/kg
same,LD50,[9],800 µmol/kg
same,LD50,[10],1240 µmol/kg
Cl.Cl.O=C(CCN1CCN(c2ccccn2)CC1)Nc1ccccc1Cl,inhibition in vivo at 32 µmol/kg,Rattus norvegicus [11],0%
same,ED50,Rattus norvegicus [12],199 µmol/kg
same,ED50,Rattus norvegicus [13],70 µmol/kg
same,LD50,[14],1290 µmol/kg
same,LD50,[15],2640 µmol/kg
Cc1cc(C)c(C)c(NC(=O)CN2CCN(c3ccccn3)CC2)c1C,ID75,Cavia porcellus,>23.5 µM/kg
same,ED50,Rattus norvegicus [6],> 212 µmol/kg
same,LD50,[16],650 µmol/kg
O=C(CCN1CCN(c2ccccn2)CC1)Nc1ccc(NC(=O)Nc2ccccc2)cc1,ID75,Cavia porcellus,0.31 µM/kg
same,ED50,Rattus norvegicus [6],> 225 µmol/kg
same,LD50,[17],> 6700 µmol/kg
CC(C)Sc1ccc(NC(=O)CCN2CCN(c3ccccn3)CC2)cc1,ID75,Cavia porcellus,0.8 µM/kg
same,ED50,Rattus norvegicus [6],> 120 µmol/kg
same,ED50,Rattus norvegicus [18],> 221 µmol/kg
same,LD50,[19],1140 µmol/kg
same,LD50,[20],2180 µmol/kg
O=C(CCN1CCN(c2ccccn2)CC1)Nc1ccccc1,inhibition in vivo at 32 µmol/kg,Rattus norvegicus [11],12%
same,ED50,Rattus norvegicus [21],72 µmol/kg
same,ED50,Rattus norvegicus [22],53 µmol/kg
same,LD50,[23],1160 µmol/kg
same,LD50,[24],1350 µmol/kg
NC(=O)Nc1ccc(NC(=O)CCN2CCN(c3ccccn3)CC2)cc1,ID75,Cavia porcellus,0.25 µM/kg
same,ED50,Rattus norvegicus [25],194 µmol/kg
same,ED50,Rattus norvegicus [18],> 271 µmol/kg
same,LD50,[17],> 8100 µmol/kg
NS(=O)(=O)c1ccc(NC(=O)CCN2CCN(c3ccccn3)CC2)cc1,ID75,Cavia porcellus,0.19 µM/kg
same,ED50,Rattus norvegicus [6],> 257 µmol/kg
same,LD50,[17],> 7700 µmol/kg
same,LD50,Mus musculus,Not Active
